From ChEMBL document CHEMBL1770121 (Bioorg Med Chem, 2011)
Values after ≈ are worked out from the molar mass of the structure shown.

Assays:
[1] = Inhibition of bovine brain tubulin polymerization after 20 mins by turbidimetry; parameters: species or system Bos taurus
Outline: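 Varying concentrations were preincubated with 10 µM tubulin in glutamate buffer at 30 °C, then cooled to 0 °C. GTP was added and the mixtures moved to 0 °C cuvettes in a recording spectrophotometer. Assembly was followed by turbidity on warming to 30 °C.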

[2] = test system: HepG2; experiment: Antiproliferative activity against human HepG2 cells after 48 hrs by MTT assay; assay type: functional, cell-based; settings: HepG2, 48 h
Outline: (§1)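 Log-phase cells grown in RPMI 1640 with 10% FBS were seeded at 2 × 10⁴ cells/mL and left 24 h at 37 °C, 5% CO₂. […] After 48 h MTT was added and the formazan dissolved in 10% SDS–5% isobutyl alcohol–0.01 M HCl overnight at 37 °C. OD was read at 570 nm, three replicate wells per concentration.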

[3] = test system: B16-F10; experiment: Antiproliferative activity against mouse B16F10 cells after 48 hrs by MTT assay; assay type: functional, cell-based; settings: B16-F10, 48 h; outline: as §1
[4] = test system: A549; experiment: Antiproliferative activity against human A549 cells after 48 hrs by MTT assay; assay type: functional, cell-based; settings: A549, 48 h; outline: as §1
[5] = test system: B16-F10; experiment: Cell cycle arrest in mouse B16F10 cells assessed as accumulation at Go/G1 phase at 1 ug/ml after 24 hrs by flow cytometry (Rbv = 66.15%); assay type: functional
[6] = test system: B16-F10; experiment: Cell cycle arrest in mouse B16F10 cells assessed as accumulation at S phase at 1 ug/ml after 24 hrs by flow cytometry (Rbv = 14.96%); assay type: functional
[7] = test system: B16-F10; experiment: Cell cycle arrest in mouse B16F10 cells assessed as accumulation at G2/M phase at 1 ug/ml after 24 hrs by flow cytometry (Rbv = 12.27%); assay type: functional
[8] = test system: B16-F10; experiment: Cell cycle arrest in mouse B16F10 cells assessed as accumulation at G2/M phase at 5 ug/ml after 24 hrs by flow cytometry (Rbv = 12.27%); assay type: functional
[9] = test system: B16-F10; experiment: Cell cycle arrest in mouse B16F10 cells assessed as accumulation at Go/G1 phase at 5 ug/ml after 24 hrs by flow cytometry (Rbv = 66.15%); assay type: functional
[10] = test system: B16-F10; experiment: Cell cycle arrest in mouse B16F10 cells assessed as accumulation at S phase at 5 ug/ml after 24 hrs by flow cytometry (Rbv = 14.96%); assay type: functional

IC50 [1]	IC50 [2]	IC50 [3]	IC50 [4]	Compound	Activity [5]	Activity [6]	Activity [7]	Activity [8]	Activity [9]	Activity [10]
94 µg/mL (≈ 199 µM)	12.9 µg/mL (≈ 27.3 µM)	5.3 µg/mL (≈ 11.2 µM)	8.7 µg/mL (≈ 18.4 µM)	CCCCOc1ccc(C(=O)/C=C/c2c(/C=C/c3ccc(OC)cc3)cc(OC)cc2OC)cc1	–	–	–	–	–	–
55 µg/mL (≈ 113 µM)	11.1 µg/mL (≈ 22.8 µM)	6.7 µg/mL (≈ 13.8 µM)	9.4 µg/mL (≈ 19.3 µM)	CCCC(C)Oc1ccc(C(=O)/C=C/c2c(/C=C/c3ccc(OC)cc3)cc(OC)cc2OC)cc1 (configuration not stated)	–	–	–	–	–	–
131 µg/mL (≈ 262 µM)	16.2 µg/mL (≈ 32.4 µM)	10.4 µg/mL (≈ 20.8 µM)	8.4 µg/mL (≈ 16.8 µM)	CCCCCCOc1ccc(C(=O)/C=C/c2c(/C=C/c3ccc(OC)cc3)cc(OC)cc2OC)cc1	–	–	–	–	–	–
58 µg/mL (≈ 99.2 µM)	11.6 µg/mL (≈ 19.8 µM)	12.7 µg/mL (≈ 21.7 µM)	7.9 µg/mL (≈ 13.5 µM)	CCCCCCCCCCCCOc1ccc(C(=O)/C=C/c2c(/C=C/c3ccc(OC)cc3)cc(OC)cc2OC)cc1	–	–	–	–	–	–
64 µg/mL (≈ 153 µM)	12.2 µg/mL (≈ 29.2 µM)	5.3 µg/mL (≈ 12.7 µM)	6.6 µg/mL (≈ 15.8 µM)	COc1ccc(/C=C/c2cc(OC)cc(OC)c2/C=C/C(=O)c2ccc(F)cc2)cc1	–	–	–	–	–	–
80 µg/mL (≈ 184 µM)	13.6 µg/mL (≈ 31.3 µM)	4.9 µg/mL (≈ 11.3 µM)	6.4 µg/mL (≈ 14.7 µM)	COc1ccc(/C=C/c2cc(OC)cc(OC)c2/C=C/C(=O)c2ccc(Cl)cc2)cc1	–	–	–	–	–	–
72 µg/mL (≈ 150 µM)	12.9 µg/mL (≈ 26.9 µM)	6.5 µg/mL (≈ 13.6 µM)	8.3 µg/mL (≈ 17.3 µM)	COc1ccc(/C=C/c2cc(OC)cc(OC)c2/C=C/C(=O)c2ccc(Br)cc2)cc1	–	–	–	–	–	–
41 µg/mL (≈ 94.3 µM)	9.5 µg/mL (≈ 21.8 µM)	3.3 µg/mL (≈ 7.59 µM)	5.6 µg/mL (≈ 12.9 µM)	COc1ccc(/C=C/c2cc(OC)cc(OC)c2/C=C/C(=O)c2cccc(Cl)c2)cc1	–	–	–	–	–	–
76 µg/mL (≈ 159 µM)	13 µg/mL (≈ 27.1 µM)	5.1 µg/mL (≈ 10.6 µM)	8.1 µg/mL (≈ 16.9 µM)	COc1ccc(/C=C/c2cc(OC)cc(OC)c2/C=C/C(=O)c2cccc(Br)c2)cc1	–	–	–	–	–	–
47 µg/mL (≈ 100 µM)	10.8 µg/mL (≈ 23 µM)	7.5 µg/mL (≈ 16 µM)	5.9 µg/mL (≈ 12.6 µM)	COc1ccc(/C=C/c2cc(OC)cc(OC)c2/C=C/C(=O)c2ccc(Cl)c(Cl)c2)cc1	–	–	–	–	–	–
150 µg/mL (≈ 320 µM)	18.7 µg/mL (≈ 39.9 µM)	4.3 µg/mL (≈ 9.18 µM)	7.8 µg/mL (≈ 16.6 µM)	COc1ccc(/C=C/c2cc(OC)cc(OC)c2/C=C/C(=O)c2ccc(C(F)(F)F)cc2)cc1	–	–	–	–	–	–
29 µg/mL (≈ 70 µM)	4.8 µg/mL (≈ 11.6 µM)	5.3 µg/mL (≈ 12.8 µM)	3.6 µg/mL (≈ 8.69 µM)	COc1ccc(/C=C/c2cc(OC)cc(OC)c2/C=C/C(=O)c2ccc(C)cc2)cc1	–	–	–	–	–	–
42 µg/mL (≈ 101 µM)	5.3 µg/mL (≈ 12.8 µM)	6.1 µg/mL (≈ 14.7 µM)	5.9 µg/mL (≈ 14.2 µM)	COc1ccc(/C=C/c2cc(OC)cc(OC)c2/C=C/C(=O)c2ccccc2C)cc1	–	–	–	–	–	–
4.1 µg/mL (≈ 9.57 µM)	0.9 µg/mL (≈ 2.1 µM)	4 µg/mL (≈ 9.33 µM)	0.3 µg/mL (≈ 0.7 µM)	COc1ccc(/C=C/c2cc(OC)cc(OC)c2/C=C/C(=O)c2ccc(C)cc2C)cc1	–	–	–	–	–	–
2.6 µg/mL (≈ 6.07 µM)	0.2 µg/mL (≈ 0.467 µM)	1.4 µg/mL (≈ 3.27 µM)	0.1 µg/mL (≈ 0.233 µM)	COc1ccc(/C=C/c2cc(OC)cc(OC)c2/C=C/C(=O)c2ccc(C)c(C)c2)cc1	39.65%	13.99%	31.5%	72.1%	10.05%	7.04%
36 µg/mL (≈ 86.6 µM)	7.5 µg/mL (≈ 18.1 µM)	2.8 µg/mL (≈ 6.74 µM)	3.8 µg/mL (≈ 9.15 µM)	COc1ccc(/C=C/c2cc(OC)cc(OC)c2/C=C/C(=O)c2ccc(N)cc2)cc1	–	–	–	–	–	–
33 µg/mL (≈ 70 µM)	6.3 µg/mL (≈ 13.4 µM)	8.1 µg/mL (≈ 17.2 µM)	5.4 µg/mL (≈ 11.5 µM)	CCN(CC)c1ccc(C(=O)/C=C/c2c(/C=C/c3ccc(OC)cc3)cc(OC)cc2OC)cc1	–	–	–	–	–	–
44 µg/mL (≈ 92.3 µM)	10.5 µg/mL (≈ 22 µM)	10.6 µg/mL (≈ 22.2 µM)	4.6 µg/mL (≈ 9.65 µM)	COc1ccc(/C=C/c2cc(OC)cc(OC)c2/C=C/C(=O)c2ccc(-c3ccccc3)cc2)cc1	–	–	–	–	–	–
38 µg/mL (≈ 78.3 µM)	7.3 µg/mL (≈ 15 µM)	3.3 µg/mL (≈ 6.8 µM)	3.8 µg/mL (≈ 7.83 µM)	COc1ccc(/C=C/c2cc(OC)cc(OC)c2/C=C/C(=O)c2ccc(N3CCOCC3)cc2)cc1	–	–	–	–	–	–
34 µg/mL (≈ 84.9 µM)	6.8 µg/mL (≈ 17 µM)	3.7 µg/mL (≈ 9.24 µM)	3.9 µg/mL (≈ 9.74 µM)	COc1ccc(/C=C/c2cc(OC)cc(OC)c2/C=C/C(=O)c2ccccc2)cc1	–	–	–	–	–	–
59 µg/mL (≈ 137 µM)	11.6 µg/mL (≈ 26.9 µM)	4.3 µg/mL (≈ 9.99 µM)	6.1 µg/mL (≈ 14.2 µM)	COc1ccc(/C=C/c2cc(OC)cc(OC)c2/C=C/C(=O)c2cccc(OC)c2)cc1	–	–	–	–	–	–
43 µg/mL (≈ 99.9 µM)	4.9 µg/mL (≈ 11.4 µM)	5.8 µg/mL (≈ 13.5 µM)	4.5 µg/mL (≈ 10.5 µM)	COc1ccc(/C=C/c2cc(OC)cc(OC)c2/C=C/C(=O)c2ccc(OC)cc2)cc1	–	–	–	–	–	–
26 µg/mL (≈ 58.5 µM)	8 µg/mL (≈ 18 µM)	6.4 µg/mL (≈ 14.4 µM)	7.5 µg/mL (≈ 16.9 µM)	CCOc1ccc(C(=O)/C=C/c2c(/C=C/c3ccc(OC)cc3)cc(OC)cc2OC)cc1	–	–	–	–	–	–
158 µg/mL (≈ 692 µM)	38.9 µg/mL (≈ 170 µM)	37.3 µg/mL (≈ 163 µM)	30.4 µg/mL (≈ 133 µM)	Oc1ccc(/C=C/c2cc(O)cc(O)c2)cc1 [RESVERATROL]	–	–	–	–	–	–

Compound	IC50 [1]	IC50 [2]	IC50 [3]	IC50 [4]	Activity [5]	Activity [6]	Activity [7]	Activity [8]	Activity [9]	Activity [10]
COc1cc2c(c(OC)c1OC)-c1ccc(OC)c(=O)cc1[C@@H](NC(C)=O)CC2 [COLCHICINE]	–	0.23 µg/mL (≈ 0.576 µM)	0.5 µg/mL (≈ 1.25 µM)	0.12 µg/mL (≈ 0.3 µM)	2.65%	2.29%	90.46%	–	–	–
COc1ccc(/C=C\c2cc(OC)c(OC)c(OC)c2)cc1O [COMBRETASTATIN A4]	0.7 µg/mL (≈ 2.21 µM)	0.19 µg/mL (≈ 0.601 µM)	0.4 µg/mL (≈ 1.26 µM)	0.09 µg/mL (≈ 0.284 µM)	–	–	–	–	–	–
